# Measurements as given in ChEMBL document CHEMBL1212854, “The structure-activity relationships of A-ring-substituted aromathecin topoisomerase I inhibitors strongly support a camptothecin-like binding mode” (2010).
# The source made the active and inactive calls. The rule behind the calls is not given here.
# Tests used:
# [1] = molecular target: T1, DNA topoisomerase 1 (Homo sapiens) (UniProt P11387); assay: Inhibition of human recombinant Top1-mediated DNA cleavage at 0.1 to 100 uM after 20 mins relative to camptothecin; parameters: scale not given: the % may be the effect or the level left
# T1 sequence (whole entry): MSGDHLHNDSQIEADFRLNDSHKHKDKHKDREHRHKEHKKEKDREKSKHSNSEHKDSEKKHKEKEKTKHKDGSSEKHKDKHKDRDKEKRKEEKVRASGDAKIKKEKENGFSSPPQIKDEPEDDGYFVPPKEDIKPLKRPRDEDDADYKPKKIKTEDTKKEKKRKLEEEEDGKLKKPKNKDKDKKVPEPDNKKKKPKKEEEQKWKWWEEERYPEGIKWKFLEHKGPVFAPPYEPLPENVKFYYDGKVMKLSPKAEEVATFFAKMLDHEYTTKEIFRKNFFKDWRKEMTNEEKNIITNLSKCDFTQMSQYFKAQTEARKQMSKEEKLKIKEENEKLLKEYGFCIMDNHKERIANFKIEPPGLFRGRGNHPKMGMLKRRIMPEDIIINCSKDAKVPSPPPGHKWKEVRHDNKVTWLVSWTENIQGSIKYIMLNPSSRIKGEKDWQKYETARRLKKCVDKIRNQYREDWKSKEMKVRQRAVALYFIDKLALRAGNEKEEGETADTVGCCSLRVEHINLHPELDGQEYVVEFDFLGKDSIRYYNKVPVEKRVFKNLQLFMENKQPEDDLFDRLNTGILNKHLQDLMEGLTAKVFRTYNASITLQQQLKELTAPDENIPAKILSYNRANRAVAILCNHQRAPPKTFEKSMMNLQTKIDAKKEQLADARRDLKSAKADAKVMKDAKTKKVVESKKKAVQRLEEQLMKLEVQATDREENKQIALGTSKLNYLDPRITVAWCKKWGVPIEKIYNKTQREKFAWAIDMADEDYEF
# Outline: (§1)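 Human recombinant Top1 purified from baculovirus. Substrate is a 117-bp oligonucleotide, about 2 nM, 3′-end labelled with 32P-dGTP by Klenow fill-in. Stopped with 0.5% SDS, run on 20% denaturing PAGE and phosphorimaged. Cleavage graded 0 to +++ against 1 μM camptothecin.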
# [2] = tested on: NCI-60 human cancer cell line panel (Homo sapiens); assay: Cytotoxicity against NCI-60 human cancer cell line panel (mean) at 10 uM; details: pooled result: one value given for 8 cell lines, strains, targets or settings, read-out: GI
# [3] = tested on: SN12C; assay: Cytotoxicity against human SN12C cells; format: functional
# Outline: (§2)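 NCI 60-cell-line screen (eight solid-tumour subpanels plus leukemia). A one-dose pass at 10−5 M came first. Selected compounds were then run at five concentrations from 10−8 to 10−4 M. GI50 is the concentration giving 50% growth inhibition.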
# [4] = tested on: SF-539; assay: Cytotoxicity against human SF539 cells; format: functional; outline: as §2
# [5] = tested on: MCF7; assay: Cytotoxicity against human MCF7 cells; format: functional; outline: as §2
# [6] = tested on: UACC-62; assay: Cytotoxicity against human UACC62 cells; format: functional; outline: as §2
# [7] = tested on: HCT-116; assay: Cytotoxicity against human HCT116 cells; format: functional; outline: as §2
# [8] = tested on: DU-145; assay: Cytotoxicity against human DU145 cells; format: functional; outline: as §2
# [9] = tested on: HOP-62; assay: Cytotoxicity against human HOP62 cells; format: functional; outline: as §2
# [10] = molecular target: T1, DNA topoisomerase 1 (Homo sapiens); assay: Inhibition of human recombinant Top1-mediated DNA cleavage at 1 uM after 20 mins relative to camptothecin; outline: as §1
# [11] = tested on: OVCAR-3; assay: Cytotoxicity against human OVCAR-3 cells; format: functional; outline: as §2
Structure (SMILES),Activity [1],inhibition of growth at 10 µM [2] [%],GI50 [3] [nM],GI50 [4] [nM],GI50 [5] [nM],GI50 [6] [nM],GI50 [7] [nM],GI50 [8] [nM],GI50 [9] [nM],Activity [10],GI50 [11] [nM]
COc1cc2nc3c(c(CN4CC[C@H](O)C4)c2cc1OC)Cn1c-3cc2ccccc2c1=O,inactive,14.2,–,–,–,–,–,–,–,–,–
O=c1c2ccccc2cc2n1Cc1c-2nc2cc(Cl)ccc2c1Cn1ccnc1,0%,< 15,–,–,–,–,–,–,–,–,–
O=c1c2ccccc2cc2n1Cc1c-2nc2ccc(Cl)cc2c1CNCCCn1ccnc1,50%,30,–,–,–,–,–,–,–,–,–
O=c1c2ccccc2cc2n1Cc1c-2nc2cc3c(cc2c1CNCCCn1ccnc1)OCCO3,50%,14.3,–,–,–,–,–,–,–,–,–
CN1CCN(Cc2c3c(nc4cc5c(cc24)OCCO5)-c2cc4ccccc4c(=O)n2C3)CC1,50%,23,–,–,–,–,–,–,–,–,–
Cc1cc2c(CN3CC[C@H](O)C3)c3c(nc2cc1F)-c1cc2ccccc2c(=O)n1C3,50%,> 25,–,–,–,–,–,–,–,–,–
CC[C@@]1(O)C(=O)OCc2c1cc1n(c2=O)Cc2cc3ccccc3nc2-1 [CAMPTOTHECIN],–,–,20,10,10,10,30,10,10,Active,–
COc1cc2c3c(n(CCCNCCO)c(=O)c2cc1OC)-c1cc2c(cc1C3=O)OCO2 [LMP-744],–,–,< 10,40,< 10,30,100,< 10,20,Active,500
O=c1c2ccccc2cc2n1Cc1c-2nc2cc3c(cc2c1CNCCCN1CCOCC1)OCCO3,50%,10.8,–,–,–,–,–,–,–,–,–
O=c1c2ccccc2cc2n1Cc1c-2nc2cc(Cl)ccc2c1CNCCCn1ccnc1,20%,> 15,2090,1860,1660,1910,1820,–,2000,–,2040
O=c1c2ccccc2cc2n1Cc1c-2nc2cc3c(cc2c1CCl)OCCO3,20%,10.3,–,–,–,–,–,–,–,–,–
Cc1cc2c(CNCCO)c3c(nc2cc1F)-c1cc2ccccc2c(=O)n1C3,50%,> 25,20200,9230,1620,14200,18400,12200,11200,–,16800
CN(C)CCCc1c2c(nc3cc4c(cc13)OCCO4)-c1cc3ccccc3c(=O)n1C2,75%,19,–,–,–,–,–,–,–,–,–
O=c1c2ccccc2cc2n1Cc1c-2nc2cc(Cl)ccc2c1CN1CC[C@H](O)C1,20%,< 15,–,–,–,–,–,–,–,–,–
